Consider twelve compounds from ChEMBL document CHEMBL1138292, “Discovery of a tetrazole-based growth hormone secretagogue: 4-(hydroxybutyl)carbamic acid 2-{5-[1-(2-amino-2-methylpropionylamino)-2- benzyloxyethyl]tetrazol-1-yl}ethyl ester (BMS-317180)” (J Med Chem, 2007).

Usually pEC50 stands for the negative decadic logarithm of the EC50, by convention in mol/L. The bioavailability is dose-corrected exposure relative to a reference, in per cent. The term ED50 denotes the midpoint of the dose-response relation. One may read the CL/F as clearance divided by bioavailability, as obtained after extravascular dosing. As a reminder, the pIC50 is the IC50 on a negative log10 scale, so that one unit is a factor of ten. Broadly, the half-life is the time in which the quantity being followed falls by half. In general, solubility refers to the dissolved amount per volume that the medium holds.

The target of data set [1] is Growth hormone secretagogue receptor type 1 (Homo sapiens, UniProt Q92847). The data set can be described thus: Intrinsic activity at human GHS receptor in H4 glioma cells assessed by measuring intracellular calcium concentration by FLIPR assay. The class given is functional, cell-based. A digest of the protocol:
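H4 glioma cells with endogenous human GHS receptor expression enhanced by RAGE activation. Agonist-stimulated intracellular calcium mobilization read with a calcium-sensitive fluorescent probe in FLIPR.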
On the technique in general: Calcium assays in cells follow changes in intracellular calcium, usually with a dye or a luminescent sensor.

Data set [2] is described as follows: Bioavailability in rat. The class given is ADME, organism-based. Conditions: in vivo.
The test system of another data set is Rattus norvegicus. As to the kind of experiment: Increase in plasma growth hormone level in iv dosed Wistar rat after 15 mins by radioimmunoassay. The class given is functional. To be noted: 0.25 h. In outline:
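Anesthetized rats, groups of five, dosed iv in 10% ethanol, […] saline (v/v) vehicle at 10 mL/kg. Abdominal aorta blood sampled at 15 min; plasma rat GH measured by a modified radioimmunoassay kit.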

The subject of data set [3] is Salmonella typhimurium. The data set can be described thus: Mutagenic effect on Salmonella Typhimurium TA98 by Ames test. It is filed as toxicity, organism-based. To be noted: salmonella enterica subsp. enterica serovar typhimurium. (In general: The Ames test uses bacterial strains that need an amino acid and regain growth without it when mutated back.)
The nature of data set [4]: Plasma clearance in rat at 15 umol/kg, po. It is filed as ADME, organism-based. A digest of the protocol:
(§1)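 Fasted animals (rat, cynomolgus monkey, beagle dog) given single oral doses of 15, 10 and 10 µmol/kg respectively; intravenous reference dose 5 µmol/kg in all species. Oral bioavailability, half-life and plasma clearance derived from the plasma profiles.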

In data set [5] the test system is Canis familiaris. The data set can be described thus: Increase in plasma growth hormone level in Beagle dog at 0.52 to 52.3 umol/kg, po. It is filed as functional, organism-based. Conditions: Canis lupus familiaris. A digest of the protocol:
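Conscious beagle dogs given single oral doses of 0.52 to 52.3 µmol/kg, water as vehicle control; plasma GH followed over a 4 h time course.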

In another data set the target is Cytochrome P450 2C19 (Homo sapiens, UniProt P33261). As to the kind of experiment: Inhibition of CYP2C19. The class given is ADME.
Sequence of Cytochrome P450 2C19 (P33261 whole entry): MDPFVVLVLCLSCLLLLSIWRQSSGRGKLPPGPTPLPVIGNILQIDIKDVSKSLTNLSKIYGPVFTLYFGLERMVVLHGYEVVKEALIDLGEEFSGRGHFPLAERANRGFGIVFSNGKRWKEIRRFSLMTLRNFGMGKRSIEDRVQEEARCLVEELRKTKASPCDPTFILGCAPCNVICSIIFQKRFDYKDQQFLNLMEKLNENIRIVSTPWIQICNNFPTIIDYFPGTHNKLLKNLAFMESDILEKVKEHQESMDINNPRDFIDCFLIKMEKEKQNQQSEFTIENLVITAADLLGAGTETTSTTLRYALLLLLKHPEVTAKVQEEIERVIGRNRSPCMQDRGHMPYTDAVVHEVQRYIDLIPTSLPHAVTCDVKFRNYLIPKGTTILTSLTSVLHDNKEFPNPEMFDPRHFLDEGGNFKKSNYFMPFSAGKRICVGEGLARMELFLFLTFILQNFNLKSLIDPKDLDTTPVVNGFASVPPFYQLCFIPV
The test system of data set [6] is Macaca fascicularis. The data set can be described thus: Half life in monkey at 10 umol/kg, po. To be noted: cynomolgus monkey, in vivo.
For data set [7], the system named is Canis familiaris. As to the kind of experiment: Plasma clearance in Beagle dog at 10 umol/kg, po. The class given is ADME, organism-based, Canis lupus familiaris. To be noted: in vivo. In outline:
as §1

The next data set relates to Hepatocyte. As to the kind of experiment: Toxicity in human hepatocytes upto 250 ug/mL. It is filed as cell-based. A digest of the protocol: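 Human hepatocyte hepatotoxicity assay run at concentrations up to 250 µg/mL.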
In another data set the target is Cytochrome P450 2D6 (Homo sapiens, UniProt P10635). The data set can be described thus: Inhibition of CYP2D6. The class given is ADME.
Sequence of Cytochrome P450 2D6 (P10635 whole entry): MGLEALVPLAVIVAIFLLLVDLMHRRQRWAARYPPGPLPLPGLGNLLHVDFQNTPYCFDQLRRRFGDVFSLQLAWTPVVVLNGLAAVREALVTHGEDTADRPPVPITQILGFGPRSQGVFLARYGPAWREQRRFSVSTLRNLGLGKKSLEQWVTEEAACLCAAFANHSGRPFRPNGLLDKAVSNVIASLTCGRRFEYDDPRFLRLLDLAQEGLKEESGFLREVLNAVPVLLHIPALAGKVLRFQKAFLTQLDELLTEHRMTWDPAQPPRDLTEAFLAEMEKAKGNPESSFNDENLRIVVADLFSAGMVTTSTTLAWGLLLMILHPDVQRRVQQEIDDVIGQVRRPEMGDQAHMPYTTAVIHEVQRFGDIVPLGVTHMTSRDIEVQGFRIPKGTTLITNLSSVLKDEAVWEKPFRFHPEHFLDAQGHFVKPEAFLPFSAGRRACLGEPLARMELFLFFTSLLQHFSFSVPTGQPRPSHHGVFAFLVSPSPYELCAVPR
Another data set addresses Cytochrome P450 3A4 (Homo sapiens, UniProt P08684). The data set can be described thus: Inhibition of CYP3A4. It is filed as ADME.
Data set [8] relates to Macaca fascicularis. The data set can be described thus: Bioavailability in monkey at 10 umol/kg, po. To be noted: cynomolgus monkey, in vivo.
Data set [9] in a line: Half life in Beagle dog at 10 umol/kg, po. It is filed as ADME, organism-based, Canis lupus familiaris. Conditions: in vivo. A digest of the protocol: as §1
The nature of data set [10]: Bioavailability in Beagle dog at 10 umol/kg, po. To be noted: in vivo. It is filed as ADME, organism-based, Canis lupus familiaris. In outline: as §1
The target in the next data set is Cytochrome P450 2C9 (Homo sapiens, UniProt P11712). As to the kind of experiment: Inhibition of CYP2C9. The class given is ADME.
Sequence of Cytochrome P450 2C9 (P11712 whole entry): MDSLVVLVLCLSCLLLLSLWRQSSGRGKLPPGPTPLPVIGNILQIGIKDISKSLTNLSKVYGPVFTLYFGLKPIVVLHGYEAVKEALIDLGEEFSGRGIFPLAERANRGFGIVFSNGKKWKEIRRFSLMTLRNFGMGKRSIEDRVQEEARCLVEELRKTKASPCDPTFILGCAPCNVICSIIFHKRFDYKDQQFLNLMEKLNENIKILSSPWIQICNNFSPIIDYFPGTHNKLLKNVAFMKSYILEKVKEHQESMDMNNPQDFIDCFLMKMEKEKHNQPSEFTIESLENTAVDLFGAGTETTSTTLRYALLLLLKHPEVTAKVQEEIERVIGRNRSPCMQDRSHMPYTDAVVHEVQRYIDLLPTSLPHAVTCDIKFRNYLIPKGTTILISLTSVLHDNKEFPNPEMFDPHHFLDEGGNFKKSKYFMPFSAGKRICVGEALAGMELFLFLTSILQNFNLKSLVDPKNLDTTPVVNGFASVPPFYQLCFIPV
Data set [11] concerns Salmonella typhimurium. The data set can be described thus: Mutagenic effect on Salmonella Typhimurium TA100 by Ames test. To be noted: salmonella enterica subsp. enterica serovar typhimurium. It is filed as toxicity, organism-based.
The next data set addresses T1, Cytochrome P450 1A2 (Homo sapiens, UniProt P05177).
T1 sequence (P05177 whole entry): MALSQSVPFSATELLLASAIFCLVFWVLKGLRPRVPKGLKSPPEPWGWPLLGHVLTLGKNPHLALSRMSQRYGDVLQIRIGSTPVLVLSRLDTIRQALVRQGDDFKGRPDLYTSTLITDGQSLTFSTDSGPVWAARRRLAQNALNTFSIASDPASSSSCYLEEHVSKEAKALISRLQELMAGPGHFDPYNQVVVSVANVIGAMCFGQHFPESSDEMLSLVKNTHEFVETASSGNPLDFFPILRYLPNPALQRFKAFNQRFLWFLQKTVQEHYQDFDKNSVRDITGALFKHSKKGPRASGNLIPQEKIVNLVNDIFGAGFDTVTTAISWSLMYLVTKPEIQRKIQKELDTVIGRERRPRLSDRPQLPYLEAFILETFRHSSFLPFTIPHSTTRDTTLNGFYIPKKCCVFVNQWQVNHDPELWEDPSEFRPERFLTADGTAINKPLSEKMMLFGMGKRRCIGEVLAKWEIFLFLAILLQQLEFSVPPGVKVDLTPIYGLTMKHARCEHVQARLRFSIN
The data set can be described thus: Inhibition of CYP1A2. It is filed as ADME.

Data set [12] has as its system Macaca fascicularis. As to the kind of experiment: Plasma clearance in monkey at 10 umol/kg, po. Conditions: cynomolgus monkey.
A short description of data set [13]: Solubility at pH 4. Conditions: buffer. The class given is physicochemical.
Data set [14] can be described thus: Bioavailability in rat at 15 umol/kg, po. The class given is ADME, organism-based. To be noted: in vivo. In outline:
as §1

Data set [15] in a line: Half life in rat at 15 umol/kg, po. The class given is ADME, organism-based. To be noted: in vivo. In outline:
as §1

pEC50, pIC50: −log10 of the molar value. Activity calls are given as the source filed them. The rule behind the calls is not given here.

Sequence of Growth hormone secretagogue receptor type 1 (Q92847 whole entry): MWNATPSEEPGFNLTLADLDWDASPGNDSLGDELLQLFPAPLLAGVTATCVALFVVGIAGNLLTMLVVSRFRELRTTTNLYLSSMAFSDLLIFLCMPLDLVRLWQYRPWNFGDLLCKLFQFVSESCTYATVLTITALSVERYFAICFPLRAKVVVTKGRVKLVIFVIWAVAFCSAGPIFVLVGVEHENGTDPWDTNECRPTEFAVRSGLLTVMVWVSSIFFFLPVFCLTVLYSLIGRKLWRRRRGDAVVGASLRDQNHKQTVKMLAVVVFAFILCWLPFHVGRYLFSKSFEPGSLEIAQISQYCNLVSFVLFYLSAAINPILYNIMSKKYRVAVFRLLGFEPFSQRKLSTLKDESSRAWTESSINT
Sequence of Cytochrome P450 3A4 (P08684 whole entry): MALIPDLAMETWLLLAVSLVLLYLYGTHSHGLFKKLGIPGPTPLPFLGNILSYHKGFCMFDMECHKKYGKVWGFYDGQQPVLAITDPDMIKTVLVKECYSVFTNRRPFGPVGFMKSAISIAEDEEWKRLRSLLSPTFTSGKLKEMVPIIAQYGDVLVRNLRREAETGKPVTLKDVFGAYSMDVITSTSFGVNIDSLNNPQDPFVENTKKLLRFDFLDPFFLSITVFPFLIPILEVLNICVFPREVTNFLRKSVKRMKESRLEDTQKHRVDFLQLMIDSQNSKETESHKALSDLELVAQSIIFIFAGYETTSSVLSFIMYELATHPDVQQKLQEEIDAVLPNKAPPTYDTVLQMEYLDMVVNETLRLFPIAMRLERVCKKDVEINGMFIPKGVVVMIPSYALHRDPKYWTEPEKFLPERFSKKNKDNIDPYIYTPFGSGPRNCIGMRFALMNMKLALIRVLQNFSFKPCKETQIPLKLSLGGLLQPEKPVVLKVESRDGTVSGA

Turning to `CC(C)(N)C(=O)N[C@H](COCc1ccccc1)c1nnnn1CCOC(=O)NC[C@H]1CCCO1`, in data set [1], the pEC50 was 8.02.

Turning to `CC(C)(N)C(=O)N[C@H](COCc1ccccc1)c1nnnn1CCOC(=O)NCCCn1ccnc1`, the pEC50 in [1] was 7.34.

For the compound `CC(=O)N[C@@H]1CCN(C(=O)OCCn2nnnc2[C@@H](COCc2ccccc2)NC(=O)C(C)(C)N)C1`, in data set [2], the bioavailability was < 5%. The pEC50 in [1] was 8.48.

Regarding `CC(C)(N)C(=O)N[C@H](COCc1ccccc1)c1nnnn1CCOC(=O)NCCCCO`, the ED50 in the data set on Rattus norvegicus stood at 0.08 µmol/kg. The Activity entry in the data set on Salmonella typhimurium [3], in the data set on Hepatocyte and in the data set with Salmonella typhimurium [11] was “Non-toxic” in each case. The CL/F in data set [4] turned out to be 213 mL/min/kg; in the data set on Macaca fascicularis [12], 37 mL/min/kg. Further, the result in the data set with Canis familiaris [5] was Active. Further, the pIC50 on Cytochrome P450 2C19, at Cytochrome P450 2D6, at Cytochrome P450 3A4, against Cytochrome P450 2C9 and against Cytochrome P450 1A2 was < 4.00 throughout. Moreover, the figures for the half-life (in the data set with Macaca fascicularis [6]; in data set [9]; in data set [15]) were 1.1 h, 2.3 h and 0.7 h, respectively. Moreover, in the data set on Canis familiaris [7], the clearance was determined as 21 mL/min/kg. The bioavailability was determined as 12% in the data set on Macaca fascicularis [8], 40% in data set [10] and 9% in [14]. Further, the pEC50 in [1] is 8.72. The solubility in [13] was > 100 mg/mL.

For the compound `CC(C)(N)C(=O)N[C@H](COCc1ccccc1)c1nnnn1CCOC(=O)NCCc1cccc(O)c1`, in [1], the pEC50 was 8.10.

For the compound `CC(C)(N)C(=O)N[C@H](COCc1ccccc1)c1nnnn1CCOC(=O)N1CC[C@@H](O)C1`, the pEC50 in [1] was 9.00.

Consider `CC(=O)NCCCCNC(=O)OCCn1nnnc1[C@@H](COCc1ccccc1)NC(=O)C(C)(C)N`, for which the pEC50 in data set [1] is 7.08.

Consider `CC(C)(N)C(=O)N[C@H](COCc1ccccc1)c1nnnn1CCOC(=O)NCCCCCO`, for which, in data set [1], the pEC50 is 7.84.

As to `CC1(O)CCN(C(=O)OCCn2nnnc2[C@@H](COCc2ccccc2)NC(=O)C(C)(C)N)C1` (stereo partly drawn), the pEC50 in data set [1] was 8.00.

Regarding `CC(C)(N)C(=O)N[C@H](COCc1ccccc1)c1nnnn1CCOC(=O)NCCCO`, the pEC50 in [1] was 8.26.

For `CC(C)(N)C(=O)N[C@H](COCc1ccccc1)c1nnnn1CCOC(=O)NCCO`, the pEC50 in data set [1] is 8.52.

For `CN(CCCCO)C(=O)OCCn1nnnc1[C@@H](COCc1ccccc1)NC(=O)C(C)(C)N`, the pEC50 in [1] was 8.42.
